Data reported in ChEMBL document CHEMBL1145022, “Hydantoin-substituted 4,6-dichloroindole-2-carboxylic acids as ligands with high affinity for the glycine binding site of the NMDA receptor” (J Med Chem, 2003).
The source made the active and inactive calls. No cut-off for these calls is given here.

Key:
[1] = biological target: T1, Sodium channel alpha subunits; brain (Types I, II, III) (Rattus norvegicus) (UniProt P04775+P04774+P08104); experiment: Inhibition of [3H]batrachotoxin binding to rat brain sodium channels at 1 uM
[2] = biological target: T1, Sodium channel alpha subunits; brain (Types I, II, III) (Rattus norvegicus); experiment: Inhibition of [3H]batrachotoxin binding to rat brain sodium channels at 0.1 uM
[3] = biological target: T1, Sodium channel alpha subunits; brain (Types I, II, III) (Rattus norvegicus); experiment: Inhibition of [3H]batrachotoxin binding to rat brain sodium channels at 10 uM
[4] = Partition coefficient (logP); type: physicochemical; conditions: octanol/water
Summary of the method: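 Potentiometric titration in n-octanol/water; each Log P value is the mean of at least three independent experiments.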

[5] = biological target: T1, Sodium channel alpha subunits; brain (Types I, II, III) (Rattus norvegicus); experiment: Affinity for sodium channel site 2 up to 10 uM; Inactive; type: protein assay

T1 sequence (P04775 whole entry, looked up, other chains not shown): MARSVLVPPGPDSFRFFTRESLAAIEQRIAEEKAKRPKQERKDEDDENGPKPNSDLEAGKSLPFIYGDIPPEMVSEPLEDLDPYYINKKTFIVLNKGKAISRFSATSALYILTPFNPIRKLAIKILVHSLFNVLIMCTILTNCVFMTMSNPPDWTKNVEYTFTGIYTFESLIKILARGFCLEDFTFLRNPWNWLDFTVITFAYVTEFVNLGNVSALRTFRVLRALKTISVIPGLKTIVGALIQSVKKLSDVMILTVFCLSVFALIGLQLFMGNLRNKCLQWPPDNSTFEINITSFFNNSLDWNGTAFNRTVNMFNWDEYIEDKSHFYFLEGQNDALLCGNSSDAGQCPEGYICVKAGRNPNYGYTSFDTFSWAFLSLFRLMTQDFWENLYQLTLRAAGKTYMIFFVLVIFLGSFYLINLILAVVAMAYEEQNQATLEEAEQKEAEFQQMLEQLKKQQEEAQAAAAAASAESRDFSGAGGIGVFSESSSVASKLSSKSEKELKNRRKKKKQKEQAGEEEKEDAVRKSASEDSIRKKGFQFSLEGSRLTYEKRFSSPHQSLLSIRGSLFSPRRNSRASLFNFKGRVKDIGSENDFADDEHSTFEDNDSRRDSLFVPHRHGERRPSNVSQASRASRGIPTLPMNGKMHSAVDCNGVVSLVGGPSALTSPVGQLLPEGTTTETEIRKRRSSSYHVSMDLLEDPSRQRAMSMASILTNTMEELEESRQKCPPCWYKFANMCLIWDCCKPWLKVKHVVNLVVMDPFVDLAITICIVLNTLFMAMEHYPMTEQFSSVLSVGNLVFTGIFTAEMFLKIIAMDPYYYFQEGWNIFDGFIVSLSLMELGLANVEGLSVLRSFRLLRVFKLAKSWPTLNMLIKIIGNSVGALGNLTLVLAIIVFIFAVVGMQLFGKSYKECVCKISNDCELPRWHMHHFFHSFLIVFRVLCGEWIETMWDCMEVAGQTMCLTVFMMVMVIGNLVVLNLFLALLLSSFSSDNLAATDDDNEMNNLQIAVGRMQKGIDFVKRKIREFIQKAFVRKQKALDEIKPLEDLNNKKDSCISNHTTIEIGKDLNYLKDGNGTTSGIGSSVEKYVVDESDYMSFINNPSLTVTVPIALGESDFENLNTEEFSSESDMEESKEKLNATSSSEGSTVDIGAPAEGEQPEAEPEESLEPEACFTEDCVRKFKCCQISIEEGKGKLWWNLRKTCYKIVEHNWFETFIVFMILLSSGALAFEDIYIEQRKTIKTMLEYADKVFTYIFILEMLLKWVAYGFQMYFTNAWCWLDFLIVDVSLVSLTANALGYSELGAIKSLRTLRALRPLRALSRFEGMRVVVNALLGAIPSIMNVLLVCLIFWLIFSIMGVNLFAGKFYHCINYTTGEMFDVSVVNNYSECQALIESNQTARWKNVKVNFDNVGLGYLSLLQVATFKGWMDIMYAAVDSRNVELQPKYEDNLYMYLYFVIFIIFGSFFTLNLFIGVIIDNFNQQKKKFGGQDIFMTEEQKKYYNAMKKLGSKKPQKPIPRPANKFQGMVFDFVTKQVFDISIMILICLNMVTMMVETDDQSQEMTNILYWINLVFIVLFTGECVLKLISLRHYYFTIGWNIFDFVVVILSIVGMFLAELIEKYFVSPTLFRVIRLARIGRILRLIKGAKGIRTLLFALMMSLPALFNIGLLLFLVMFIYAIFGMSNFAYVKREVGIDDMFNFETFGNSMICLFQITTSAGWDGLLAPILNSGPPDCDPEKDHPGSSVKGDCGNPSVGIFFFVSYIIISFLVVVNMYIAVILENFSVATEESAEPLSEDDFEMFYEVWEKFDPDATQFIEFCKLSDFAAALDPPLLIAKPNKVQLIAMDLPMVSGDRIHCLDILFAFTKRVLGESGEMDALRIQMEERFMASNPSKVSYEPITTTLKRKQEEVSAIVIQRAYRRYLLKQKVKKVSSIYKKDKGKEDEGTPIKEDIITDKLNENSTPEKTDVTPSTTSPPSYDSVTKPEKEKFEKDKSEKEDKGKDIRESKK
T1 sequence (P08104 whole entry, looked up, other chains not shown): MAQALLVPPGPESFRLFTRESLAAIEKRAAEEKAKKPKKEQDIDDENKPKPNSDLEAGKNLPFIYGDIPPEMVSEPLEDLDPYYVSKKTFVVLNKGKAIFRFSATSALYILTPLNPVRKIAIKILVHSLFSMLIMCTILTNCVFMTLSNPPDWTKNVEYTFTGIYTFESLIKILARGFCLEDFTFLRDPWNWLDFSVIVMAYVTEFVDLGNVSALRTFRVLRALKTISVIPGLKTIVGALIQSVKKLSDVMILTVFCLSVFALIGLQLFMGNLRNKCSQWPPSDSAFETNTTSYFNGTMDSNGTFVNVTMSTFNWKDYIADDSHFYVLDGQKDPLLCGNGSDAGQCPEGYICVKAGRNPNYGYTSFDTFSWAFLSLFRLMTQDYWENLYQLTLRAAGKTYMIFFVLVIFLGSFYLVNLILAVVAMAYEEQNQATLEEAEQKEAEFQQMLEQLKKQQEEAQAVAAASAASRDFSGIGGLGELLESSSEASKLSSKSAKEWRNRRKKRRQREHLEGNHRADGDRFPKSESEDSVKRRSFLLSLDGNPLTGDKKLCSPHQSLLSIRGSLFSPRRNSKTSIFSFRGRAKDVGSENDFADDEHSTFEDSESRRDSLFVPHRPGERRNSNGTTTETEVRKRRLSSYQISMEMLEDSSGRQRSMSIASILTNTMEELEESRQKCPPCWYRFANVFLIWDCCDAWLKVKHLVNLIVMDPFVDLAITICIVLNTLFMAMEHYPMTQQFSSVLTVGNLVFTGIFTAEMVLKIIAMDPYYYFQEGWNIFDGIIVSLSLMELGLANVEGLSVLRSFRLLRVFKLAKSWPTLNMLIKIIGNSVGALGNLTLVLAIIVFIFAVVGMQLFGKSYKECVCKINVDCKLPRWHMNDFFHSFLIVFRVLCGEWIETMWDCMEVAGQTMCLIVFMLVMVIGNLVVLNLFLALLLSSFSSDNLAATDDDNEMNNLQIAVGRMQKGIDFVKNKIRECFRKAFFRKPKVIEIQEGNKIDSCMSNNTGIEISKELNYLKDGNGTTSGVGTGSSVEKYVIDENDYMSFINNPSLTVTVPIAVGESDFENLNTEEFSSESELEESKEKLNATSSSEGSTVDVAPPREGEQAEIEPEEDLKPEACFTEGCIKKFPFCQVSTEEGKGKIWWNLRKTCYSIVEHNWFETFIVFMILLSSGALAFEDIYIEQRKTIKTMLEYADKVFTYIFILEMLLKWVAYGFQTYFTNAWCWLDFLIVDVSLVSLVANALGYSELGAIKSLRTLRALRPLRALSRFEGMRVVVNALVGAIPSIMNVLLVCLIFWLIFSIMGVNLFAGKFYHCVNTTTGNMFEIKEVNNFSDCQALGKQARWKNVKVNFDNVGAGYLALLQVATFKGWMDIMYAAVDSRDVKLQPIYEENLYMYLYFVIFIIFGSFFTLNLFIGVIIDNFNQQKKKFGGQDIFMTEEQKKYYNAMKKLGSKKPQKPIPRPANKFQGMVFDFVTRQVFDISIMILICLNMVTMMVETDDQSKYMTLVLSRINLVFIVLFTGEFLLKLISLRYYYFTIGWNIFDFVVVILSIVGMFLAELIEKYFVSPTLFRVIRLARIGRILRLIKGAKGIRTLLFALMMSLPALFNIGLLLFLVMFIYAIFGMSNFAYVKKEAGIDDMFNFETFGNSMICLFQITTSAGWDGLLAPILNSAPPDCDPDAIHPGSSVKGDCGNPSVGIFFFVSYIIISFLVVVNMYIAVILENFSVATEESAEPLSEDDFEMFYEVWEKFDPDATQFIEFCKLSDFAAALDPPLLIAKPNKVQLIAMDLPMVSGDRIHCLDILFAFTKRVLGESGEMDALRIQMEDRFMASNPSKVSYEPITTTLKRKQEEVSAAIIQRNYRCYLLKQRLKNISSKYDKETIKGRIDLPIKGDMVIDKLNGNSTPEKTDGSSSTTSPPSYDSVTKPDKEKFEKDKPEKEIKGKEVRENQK

logP [4]	SMILES	other results
–	CC(C)C1C(=O)N(c2ccccc2)C(=O)N1Cc1c(C(=O)O)[nH]c2cc(Cl)cc(Cl)c12 (stereo not drawn)	inhibition [1]: 8%; inhibition [2]: 11%; inhibition [3]: 29%
2.36	O=C(NCc1c(C(=O)O)[nH]c2cc(Cl)cc(Cl)c12)c1ccccc1	–
2.16	O=C(O)c1[nH]c2cc(Cl)cc(Cl)c2c1CN1CC(=O)N(c2ccccc2)C1=O	IA [5]: inactive
2.83	O=C(NCc1c(C(=O)O)[nH]c2cc(Cl)cc(Cl)c12)Nc1ccccc1	–
3.1	O=C(O)c1[nH]c2cc(Cl)cc(Cl)c2c1CNS(=O)(=O)c1ccccc1	–
